Measurements from ChEMBL document CHEMBL1123757, “Selective thromboxane synthetase inhibitors and antihypertensive agents. New derivatives of 4-hydrazino-5H-pyridazino[4,5-b]indole, 4-hydrazinopyridazino[4,5-a]indole, and related compounds” (J Med Chem, 1987).

Experiments:
Rattus norvegicus [1] = test: Antihypertensive activity in spontaneously hypertensive rats (SHR) measured by percentage fall in cardiac rhythm (CR) at 25 mg/kg administered intraperitoneally at 5 h; format: functional, Heart; conditions: route intraperitoneal
Outline: (§1)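 Conscious SHR (Okamoto strain), 8 weeks old, male and female, 300–350 g, systolic BP ≥190 mmHg, CR 400–650 beats/min. Given ip or po at 2.5 mL/kg in normal saline or saline with 0.2% (carboxymethyl)cellulose and 1.0% Tween 80. Tail AP and CR recorded by mechanical transduction at 1, 3, 5 and 24 h, five animals per dose. Effect expressed as % fall versus control.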

Rattus norvegicus [2] = test: Antihypertensive activity in spontaneously hypertensive rats (SHR) measured by percentage fall in cardiac rhythm (CR) at 25 mg/kg administered intraperitoneally at 24 h; format: functional, Heart; conditions: route intraperitoneal
Outline: (§2)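 Unanesthetized Okamoto-strain SHR, male and female, 8 weeks old, 300–350 g, systolic pressure ≥190 mmHg, heart rate 400–650 beats/min; five animals per dose. Given ip at 2.5 mL/kg, dissolved or suspended in normal saline or saline with 0.2% (carboxymethyl)cellulose and 1.0% Tween 80. Tail AP and CR recorded by mechanical transduction at set times; reported as percentage fall from control.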

Rattus norvegicus [3] = test: Antihypertensive activity in spontaneously hypertensive rats (SHR) measured by percentage fall in arterial pressure (AP) at 25 mg/kg administered intraperitoneally at 24 h; format: functional, Artery; conditions: route intraperitoneal; outline: as §2
Rattus norvegicus [4] = test: Antihypertensive activity in spontaneously hypertensive rats (SHR) measured by percentage fall in cardiac rhythm (CR) at 25 mg/kg administered intraperitoneally at 1 h; format: functional, Heart; conditions: route intraperitoneal; outline: as §2
Rattus norvegicus [5] = test: Antihypertensive activity in spontaneously hypertensive rats (SHR) measured by percentage fall in cardiac rhythm (CR) at 25 mg/kg administered intraperitoneally at 3 h; format: functional, Heart; conditions: route intraperitoneal; outline: as §2
Rattus norvegicus [6] = test: Antihypertensive activity in spontaneously hypertensive rats (SHR) measured by percentage fall in arterial pressure (AP) at 25 mg/kg administered intraperitoneally at 3 h; format: functional, Artery; conditions: route intraperitoneal; outline: as §2
Rattus norvegicus [7] = test: Antihypertensive activity in spontaneously hypertensive rats (SHR) measured by percentage fall in arterial pressure (AP) at 25 mg/kg administered intraperitoneally at 5 h; format: functional, Artery; conditions: route intraperitoneal; outline: as §2
Rattus norvegicus [8] = test: Antihypertensive activity in spontaneously hypertensive rats (SHR) measured by percentage fall in arterial pressure (AP) at 25 mg/kg administered intraperitoneally at 1 h; format: functional, Artery; conditions: route intraperitoneal; outline: as §2
Rattus norvegicus [9] = test: Antihypertensive activity in spontaneously hypertensive rats (SHR) measured by percentage fall in arterial pressure (AP) at 25 mg/kg administered intraperitoneally at 24 h;No significance; format: functional, organism-based; set-up: dose 25 mg/kg; conditions: Artery; outline: as §2
Rattus norvegicus [10] = test: Antihypertensive activity in spontaneously hypertensive rats (SHR) measured by percentage fall in cardiac rhythm (CR) at 25 mg/kg administered intraperitoneally at 24 h;No significance; format: functional, organism-based; set-up: dose 25 mg/kg; conditions: Heart; outline: as §2
Rattus norvegicus [11] = test: Antihypertensive activity in spontaneously hypertensive rats (SHR) measured by percentage fall in cardiac rhythm (CR) at 25 mg/kg administered intraperitoneally at 5 h;No significance; format: functional, organism-based; set-up: dose 25 mg/kg; conditions: Heart; outline: as §1
Rattus norvegicus [12] = test: Antihypertensive activity in spontaneously hypertensive rats (SHR) measured by percentage fall in arterial pressure (AP) at 25 mg/kg administered intraperitoneally at 3 h;No significance; format: functional, organism-based; set-up: dose 25 mg/kg; conditions: Artery; outline: as §2
Homo sapiens [13] = species: Homo sapiens; test: In vitro inhibition of platelet aggregation induced by ADP-II (PRP incubated for 5 minutes at 37 degree C) at 10e-5 M; format: functional
Outline: (§3)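 Human venous blood anticoagulated with 3.8% sodium citrate (1:9). PRP from centrifugation at 800 rpm for 10 min at room temperature. Count adjusted with PPP to […]. Compound in saline with 10% ethylene glycol is added to PRP and incubated at 37 °C before the agonist. Agonists: ADP 2×10^-5 M, AA 0.6 mM, PGH2 2.8 μM, adrenaline 0.6 μM. Born absorbance aggregometry; n = 5.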

Homo sapiens [14] = species: Homo sapiens; test: In vitro inhibition of platelet aggregation induced by ADP-II (PRP incubated for 60 minutes at 37 degree C) at 10e-5 M; format: functional; conditions: 1 h; outline: as §3
Rattus norvegicus [15] = test: Antihypertensive activity in spontaneously hypertensive rats (SHR) measured by percentage fall in cardiac rhythm (CR) at 25 mg/kg administered intraperitoneally at 3 h;No significance; format: functional, organism-based; set-up: dose 25 mg/kg; conditions: Heart; outline: as §1
Rattus norvegicus [16] = test: Antihypertensive activity in spontaneously hypertensive rats (SHR) measured by percentage fall in arterial pressure (AP) at 25 mg/kg administered intraperitoneally at 5 h;No significance; format: functional, organism-based; set-up: dose 25 mg/kg; conditions: Artery; outline: as §2
Rattus norvegicus [17] = test: Antihypertensive activity in spontaneously hypertensive rats (SHR) measured by percentage fall in cardiac rhythm (CR) at 25 mg/kg administered intraperitoneally at 1 h;No significance; format: functional, organism-based; set-up: dose 25 mg/kg; conditions: Heart; outline: as §2

Structure (SMILES)	Decrease in CR (Rattus norvegicus [1]) [%]	Decrease in CR (Rattus norvegicus [2]) [%]	Decrease in AP (Rattus norvegicus [3]) [%]	Decrease in CR (Rattus norvegicus [4]) [%]	Decrease in CR (Rattus norvegicus [5]) [%]	Decrease in AP (Rattus norvegicus [6]) [%]	Decrease in AP (Rattus norvegicus [7]) [%]	Decrease in AP (Rattus norvegicus [8]) [%]	Decrease in AP (Rattus norvegicus [9])	Decrease in CR (Rattus norvegicus [10])	Decrease in CR (Rattus norvegicus [11])	Decrease in AP (Rattus norvegicus [12])	inhibition at 10 µM (Homo sapiens [13]) [%]	inhibition at 10 µM (Homo sapiens [14]) [%]	Decrease in CR (Rattus norvegicus [15])	Decrease in AP (Rattus norvegicus [16])	Decrease in CR (Rattus norvegicus [17])
Cl.NNc1[nH]ncc2c3cc(OCc4ccccc4)ccc3nc1-2	-15	-16	9	-7	-13	33	28	18									
CCOc1ccc2[nH]c3c(NN)nncc3c2c1	-9		5	-20	-11	28	24	29									
COc1ccc2[nH]c3c(NN=C(C)C)nncc3c2c1	-8	-10	7		-11	13	14										
COc1ccc2[nH]c3c(cnn4cnnc34)c2c1					10		11		No significant values	No significant values	No significant values	No significant values					
COc1ccc2[nH]c3c(NN)nncc3c2c1	-10		5	-8	-8	32	30	17									
COc1ccc2c(c1)cc1c(NN)nncn12													100	100			
COc1ccc2[nH]c3c(cnn4nnnc34)c2c1			6			12	8			No significant values	No significant values				No significant values		
CCOc1ccc2[nH]c3c(S)nncc3c2c1						5		10	No significant values	No significant values	No significant values				No significant values	No significant values	No significant values
